The results in this text go back to ChEMBL document CHEMBL4261634, “Design and optimization of 2,3-dihydrobenzo[b][1,4]dioxine propanoic acids as novel GPR40 agonists with improved pharmacokinetic and safety profiles” (Bioorg Med Chem, 2018).

Data set [1] has as its system Rattus norvegicus. The data set is described as follows: Subacute toxicity in Sprague-Dawley rat assessed as effect on behavior at 50 to 100 mg/kg, po administered once daily for 2 weeks. Type of data set: organism-based. Particulars: in vivo, 336 h. In outline: (§1)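 SD rats dosed orally once daily for two weeks at 50 mg/kg and 100 mg/kg. Subacute toxicity was assessed over the dosing period from survival rate, behaviour, food intake and organ coefficients.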

Data set [2] deals with Cytochrome P450 3A4 (Homo sapiens, UniProt P08684). Put plainly: Inhibition of CYP3A4 (unknown origin). Type of data set: ADME.
Sequence of Cytochrome P450 3A4 (P08684 whole entry): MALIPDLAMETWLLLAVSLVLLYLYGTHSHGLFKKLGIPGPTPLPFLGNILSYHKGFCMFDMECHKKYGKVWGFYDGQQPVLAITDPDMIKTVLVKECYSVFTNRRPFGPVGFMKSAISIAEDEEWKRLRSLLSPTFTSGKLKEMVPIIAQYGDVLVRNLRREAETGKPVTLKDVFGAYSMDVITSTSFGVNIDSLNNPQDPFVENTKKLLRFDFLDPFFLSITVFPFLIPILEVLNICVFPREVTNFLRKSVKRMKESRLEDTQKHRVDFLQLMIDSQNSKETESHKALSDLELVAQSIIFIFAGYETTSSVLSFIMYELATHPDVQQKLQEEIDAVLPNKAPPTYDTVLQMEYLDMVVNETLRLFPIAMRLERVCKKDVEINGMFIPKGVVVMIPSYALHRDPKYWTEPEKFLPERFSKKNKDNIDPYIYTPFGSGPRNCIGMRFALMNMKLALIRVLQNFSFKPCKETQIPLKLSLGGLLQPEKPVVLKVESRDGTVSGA
A short description of data set [3]: Tmax in Sprague-Dawley rat at 10 mg/kg, po by LC-ESI-MS analysis. The class given is ADME, organism-based. As to conditions: in vivo. Put shortly: (§2)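 SD rats dosed orally (3 or 10 mg/kg) or by intravenous injection (1 mg/kg). Plasma PK parameters derived per route: Cmax, AUC0-t, Tmax, t1/2 and F after oral dosing; CL, AUC0-t, MRT, t1/2 and Vdss after iv dosing. Mean ± SD from three independent experiments (n = 3).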

The test system of data set [4] is Rattus norvegicus. Put plainly: Subacute toxicity in Sprague-Dawley rat assessed as effect on food intake at 50 to 100 mg/kg, po administered once daily for 2 weeks. The class given is organism-based. As to conditions: in vivo, 336 h. In outline:
as §1

Data set [5] in a line: Cmax in Sprague-Dawley rat at 10 mg/kg, po by LC-ESI-MS analysis. The class given is ADME, organism-based. The arrangement: dose 10 mg/kg, route oral. As to conditions: in vivo. Put shortly: as §2
A short description of data set [6]: Cmax in Sprague-Dawley rat at 3 mg/kg, po by LC-ESI-MS analysis. The arrangement: dose 3 mg/kg, route oral. As to conditions: in vivo. Type of data set: ADME, organism-based. In outline:
as §2

The target of data set [7] is Cytochrome P450 2C9 (Homo sapiens, UniProt P11712). The data set is described as follows: Inhibition of CYP2C9 (unknown origin). Type of data set: ADME.
Sequence of Cytochrome P450 2C9 (P11712 whole entry): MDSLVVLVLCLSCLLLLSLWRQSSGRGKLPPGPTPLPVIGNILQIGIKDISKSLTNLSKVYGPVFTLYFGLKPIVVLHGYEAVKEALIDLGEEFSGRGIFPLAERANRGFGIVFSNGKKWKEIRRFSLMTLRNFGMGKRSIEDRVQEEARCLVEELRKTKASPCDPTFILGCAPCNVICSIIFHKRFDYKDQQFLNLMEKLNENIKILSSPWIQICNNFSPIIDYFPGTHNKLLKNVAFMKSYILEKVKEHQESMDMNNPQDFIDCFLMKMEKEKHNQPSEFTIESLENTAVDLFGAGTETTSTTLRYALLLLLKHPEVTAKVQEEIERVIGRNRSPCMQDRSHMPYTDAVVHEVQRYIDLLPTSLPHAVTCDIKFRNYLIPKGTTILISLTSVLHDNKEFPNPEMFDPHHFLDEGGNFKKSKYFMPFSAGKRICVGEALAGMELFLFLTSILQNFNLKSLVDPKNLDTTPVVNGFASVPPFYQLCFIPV
In data set [8] the target is T1, Free fatty acid receptor 1 (Homo sapiens, UniProt O14842). Put plainly: Agonist activity at human GPR40 expressed in human HEK293 cells assessed as increase in intracellular calcium flux after 10 mins by fluorescence assay relative to linoleic acid. Type of data set: functional, cell-based. In outline: (§3)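 Human GPR40 activity read by calcium mobilization to give EC50. Emax expressed relative to linoleic acid as 100%. Mean ± SD, n = 3.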
T1 sequence (O14842 whole entry): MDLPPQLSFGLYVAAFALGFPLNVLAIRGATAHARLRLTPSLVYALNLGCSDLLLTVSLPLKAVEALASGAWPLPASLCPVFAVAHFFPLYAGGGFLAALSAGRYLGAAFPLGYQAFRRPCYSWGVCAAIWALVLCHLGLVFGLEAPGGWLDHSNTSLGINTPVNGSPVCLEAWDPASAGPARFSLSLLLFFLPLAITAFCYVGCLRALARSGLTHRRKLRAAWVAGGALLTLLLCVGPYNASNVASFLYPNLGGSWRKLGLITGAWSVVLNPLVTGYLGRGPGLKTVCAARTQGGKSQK

The nature of data set [9]: Oral bioavailability in Sprague-Dawley rat at 3 mg/kg by LC-ESI-MS analysis. The class given is ADME, organism-based. Particulars: in vivo. In outline:
as §2

Data set [10] concerns Rattus norvegicus. Put plainly: Antidiabetic activity in Sprague-Dawley rat assessed as reduction in blood glucose AUC (0 to 120 mins) at 10 to 20 mg/kg, po administered 60 mins prior to glucose challenge by OGTT. The class given is functional, organism-based. In outline:
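OGTT in SD rats: compound given orally 60 min before a 3.0 g/kg glucose challenge. Blood glucose followed over time, and AUC0-60min or AUC0-120min calculated versus vehicle group. Mean ± SD, n = 8.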

The nature of data set [11]: AUC (0 to t) in Sprague-Dawley rat at 1 mg/kg, iv by LC-ESI-MS analysis. The class given is ADME, organism-based. Particulars: in vivo. In outline: as §2
In data set [12] the target is T2, Solute carrier organic anion transporter family member 1B1 (Homo sapiens, UniProt Q9Y6L6).
T2 sequence (Q9Y6L6 whole entry): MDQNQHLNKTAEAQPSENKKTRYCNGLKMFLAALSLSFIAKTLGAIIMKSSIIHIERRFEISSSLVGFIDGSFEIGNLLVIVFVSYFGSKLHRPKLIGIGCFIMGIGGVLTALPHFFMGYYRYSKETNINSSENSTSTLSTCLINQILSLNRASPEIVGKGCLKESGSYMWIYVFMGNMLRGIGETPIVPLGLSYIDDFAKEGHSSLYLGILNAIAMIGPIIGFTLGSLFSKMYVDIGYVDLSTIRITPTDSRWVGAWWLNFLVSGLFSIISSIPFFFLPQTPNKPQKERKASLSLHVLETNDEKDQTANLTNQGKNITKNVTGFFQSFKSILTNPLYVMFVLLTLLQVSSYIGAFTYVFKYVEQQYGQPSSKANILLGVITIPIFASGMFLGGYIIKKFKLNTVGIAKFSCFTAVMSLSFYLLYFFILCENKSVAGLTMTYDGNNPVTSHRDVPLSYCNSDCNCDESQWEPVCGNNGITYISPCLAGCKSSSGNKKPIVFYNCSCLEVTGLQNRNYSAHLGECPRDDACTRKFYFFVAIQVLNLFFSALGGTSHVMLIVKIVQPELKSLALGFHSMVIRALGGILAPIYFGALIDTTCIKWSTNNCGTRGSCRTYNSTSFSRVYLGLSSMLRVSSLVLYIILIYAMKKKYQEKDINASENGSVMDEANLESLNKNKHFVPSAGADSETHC
Put plainly: Inhibition of human OATP1BA.

Data set [13] has as its target T1, Free fatty acid receptor 1. Put plainly: Agonist activity at GPR40 (unknown origin). Type of data set: functional. In outline:
as §3

The target in data set [14] is ATP-binding cassette sub-family C member 2 (Homo sapiens, UniProt Q92887). The data set is described as follows: Inhibition of human MRP2.
Sequence of ATP-binding cassette sub-family C member 2 (Q92887 whole entry): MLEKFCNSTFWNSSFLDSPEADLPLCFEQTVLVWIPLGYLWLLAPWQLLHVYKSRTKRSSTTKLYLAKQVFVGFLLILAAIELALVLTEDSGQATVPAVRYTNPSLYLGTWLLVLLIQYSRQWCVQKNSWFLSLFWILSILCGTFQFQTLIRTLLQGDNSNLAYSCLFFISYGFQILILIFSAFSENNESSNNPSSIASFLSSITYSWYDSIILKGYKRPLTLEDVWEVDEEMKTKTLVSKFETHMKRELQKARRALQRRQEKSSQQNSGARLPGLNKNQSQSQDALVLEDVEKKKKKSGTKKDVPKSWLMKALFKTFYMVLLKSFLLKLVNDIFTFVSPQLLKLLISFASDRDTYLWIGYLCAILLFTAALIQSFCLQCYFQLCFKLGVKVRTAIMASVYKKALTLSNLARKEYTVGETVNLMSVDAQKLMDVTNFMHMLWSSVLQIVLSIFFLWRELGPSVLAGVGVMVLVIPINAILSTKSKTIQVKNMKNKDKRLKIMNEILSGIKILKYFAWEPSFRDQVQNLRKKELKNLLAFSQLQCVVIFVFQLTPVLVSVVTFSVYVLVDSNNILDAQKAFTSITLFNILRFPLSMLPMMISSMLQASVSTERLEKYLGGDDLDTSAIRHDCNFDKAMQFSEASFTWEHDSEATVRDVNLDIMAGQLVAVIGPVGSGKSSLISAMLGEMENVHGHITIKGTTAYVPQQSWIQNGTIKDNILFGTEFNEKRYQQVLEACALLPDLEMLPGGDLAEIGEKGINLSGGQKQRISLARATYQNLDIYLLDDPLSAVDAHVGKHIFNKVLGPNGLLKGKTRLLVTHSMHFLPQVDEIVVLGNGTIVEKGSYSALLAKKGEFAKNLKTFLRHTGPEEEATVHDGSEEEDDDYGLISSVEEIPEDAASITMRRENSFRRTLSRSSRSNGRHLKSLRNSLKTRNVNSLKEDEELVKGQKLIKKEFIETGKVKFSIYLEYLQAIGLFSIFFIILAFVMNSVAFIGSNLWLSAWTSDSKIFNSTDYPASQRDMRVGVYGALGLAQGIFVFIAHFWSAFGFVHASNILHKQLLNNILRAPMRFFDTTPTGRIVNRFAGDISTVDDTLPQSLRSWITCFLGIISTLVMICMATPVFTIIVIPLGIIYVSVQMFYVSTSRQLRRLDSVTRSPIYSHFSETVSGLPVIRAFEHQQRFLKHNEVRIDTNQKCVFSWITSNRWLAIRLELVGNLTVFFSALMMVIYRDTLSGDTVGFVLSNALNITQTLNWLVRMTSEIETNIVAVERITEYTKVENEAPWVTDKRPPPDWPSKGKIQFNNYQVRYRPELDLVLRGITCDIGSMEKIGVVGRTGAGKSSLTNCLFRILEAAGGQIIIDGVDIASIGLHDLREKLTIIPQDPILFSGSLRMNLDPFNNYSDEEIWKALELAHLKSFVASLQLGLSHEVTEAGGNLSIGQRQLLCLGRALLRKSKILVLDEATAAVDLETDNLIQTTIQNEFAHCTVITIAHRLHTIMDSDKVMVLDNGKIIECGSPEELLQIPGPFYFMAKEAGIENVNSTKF
The test system of data set [15] is Rattus norvegicus. The data set is described as follows: Subacute toxicity in Sprague-Dawley rat assessed as effect on survival rate at 50 to 100 mg/kg, po administered once daily for 2 weeks. As to conditions: in vivo, 336 h. Type of data set: organism-based. In outline: as §1
Data set [16] concerns the target T3, Solute carrier organic anion transporter family member 1B3 (Homo sapiens, UniProt Q9NPD5).
T3 sequence (Q9NPD5 whole entry): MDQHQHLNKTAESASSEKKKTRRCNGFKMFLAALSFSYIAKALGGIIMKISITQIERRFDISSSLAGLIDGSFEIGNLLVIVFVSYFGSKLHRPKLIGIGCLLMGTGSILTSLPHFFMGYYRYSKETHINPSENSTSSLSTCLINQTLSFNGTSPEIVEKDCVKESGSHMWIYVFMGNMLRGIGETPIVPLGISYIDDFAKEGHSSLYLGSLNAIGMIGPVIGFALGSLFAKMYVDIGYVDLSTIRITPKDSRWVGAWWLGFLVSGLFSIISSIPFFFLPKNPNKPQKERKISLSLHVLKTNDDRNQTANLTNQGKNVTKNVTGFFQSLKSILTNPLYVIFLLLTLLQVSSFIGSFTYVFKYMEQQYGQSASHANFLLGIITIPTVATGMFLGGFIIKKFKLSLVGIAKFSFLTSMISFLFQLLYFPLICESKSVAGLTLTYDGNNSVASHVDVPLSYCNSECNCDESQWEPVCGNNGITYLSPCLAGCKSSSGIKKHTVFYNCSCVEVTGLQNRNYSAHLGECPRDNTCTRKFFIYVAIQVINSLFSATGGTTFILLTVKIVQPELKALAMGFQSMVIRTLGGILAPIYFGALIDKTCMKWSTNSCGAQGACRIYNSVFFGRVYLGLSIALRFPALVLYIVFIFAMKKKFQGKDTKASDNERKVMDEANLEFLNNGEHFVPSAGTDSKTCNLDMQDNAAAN
The data set is described as follows: Inhibition of human OATP1B3. The class given is ADME.

Active and inactive are the calls of the source. No cut-off for these calls is given here. A value given as a limit tells only on which side of the number the result lay.

For `CC#C[C@@H](CC(=O)O)c1ccc(OC[C@H]2COc3ccc(Cl)cc3O2)cc1`, the Activity result in [1], in data set [4] and in [15] was “Non-Toxic” in each case. For the same molecule, the IC50 in data set [2] was over 100 µM; in [7], 60.5 µM; in [12], over 100 µM; in data set [14] it was over 100 µM; in [16] it was 39.5 µM. Moreover, in [3], the Tmax is 4 h. Besides, the Cmax in data set [5] is 47800 ng/mL; in [6], 9310 ng/mL. Further, the maximal response (Emax) in data set [8] was 86%. The bioavailability in data set [9] was 65.5%. In [10], the outcome was Active. In [11], this molecule registered an AUC(0-t) of 71400 ng·h/mL. In data set [13], this molecule gave an EC50 of 0.046 µM.

Broadly, the IC50 is the concentration that inhibits the measured activity by half. Low values mean higher potency, high ones lower potency. In general, Tmax refers to the time from dosing to the highest level. What is called Cmax is the maximum level reached in the sampled fluid or tissue. For orientation: Emax means the greatest response seen or fitted, relative to the assay's reference. By bioavailability is commonly meant dose-corrected exposure relative to a reference, in per cent. High values mean much systemic uptake, low ones little systemic uptake. Broadly, the AUC(0-t) is the area under the concentration-time curve up to a stated or last time point. The low end stands for low exposure, the high end for high exposure. By EC50 is commonly meant the concentration needed to bring the measured effect to its halfway point.
